Tests used:
[1] = test system: Tyrosine-protein kinase ABL1 (Homo sapiens), P00519 [E255K]; experiment: Inhibition of phosphorylated partial length human ABL1 E255K mutant expressed in mammalian expression system at 0.5 uM by KINOMEscan method relative to control
Procedure, shortened: (§1)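 Competition binding screen (KINOMEscan) at 0.5 μM; primary binding read out as % of control, lower values indicating stronger interaction.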

[2] = target: Non-receptor tyrosine-protein kinase TYK2 (Homo sapiens) (UniProt P29597); experiment: Inhibition of partial length wild type human Tyk2 expressed in mammalian expression system at 0.5 uM by KINOMEscan method relative to control; procedure, shortened: as §1
Non-receptor tyrosine-protein kinase TYK2 (Homo sapiens), sequence (P29597 whole entry): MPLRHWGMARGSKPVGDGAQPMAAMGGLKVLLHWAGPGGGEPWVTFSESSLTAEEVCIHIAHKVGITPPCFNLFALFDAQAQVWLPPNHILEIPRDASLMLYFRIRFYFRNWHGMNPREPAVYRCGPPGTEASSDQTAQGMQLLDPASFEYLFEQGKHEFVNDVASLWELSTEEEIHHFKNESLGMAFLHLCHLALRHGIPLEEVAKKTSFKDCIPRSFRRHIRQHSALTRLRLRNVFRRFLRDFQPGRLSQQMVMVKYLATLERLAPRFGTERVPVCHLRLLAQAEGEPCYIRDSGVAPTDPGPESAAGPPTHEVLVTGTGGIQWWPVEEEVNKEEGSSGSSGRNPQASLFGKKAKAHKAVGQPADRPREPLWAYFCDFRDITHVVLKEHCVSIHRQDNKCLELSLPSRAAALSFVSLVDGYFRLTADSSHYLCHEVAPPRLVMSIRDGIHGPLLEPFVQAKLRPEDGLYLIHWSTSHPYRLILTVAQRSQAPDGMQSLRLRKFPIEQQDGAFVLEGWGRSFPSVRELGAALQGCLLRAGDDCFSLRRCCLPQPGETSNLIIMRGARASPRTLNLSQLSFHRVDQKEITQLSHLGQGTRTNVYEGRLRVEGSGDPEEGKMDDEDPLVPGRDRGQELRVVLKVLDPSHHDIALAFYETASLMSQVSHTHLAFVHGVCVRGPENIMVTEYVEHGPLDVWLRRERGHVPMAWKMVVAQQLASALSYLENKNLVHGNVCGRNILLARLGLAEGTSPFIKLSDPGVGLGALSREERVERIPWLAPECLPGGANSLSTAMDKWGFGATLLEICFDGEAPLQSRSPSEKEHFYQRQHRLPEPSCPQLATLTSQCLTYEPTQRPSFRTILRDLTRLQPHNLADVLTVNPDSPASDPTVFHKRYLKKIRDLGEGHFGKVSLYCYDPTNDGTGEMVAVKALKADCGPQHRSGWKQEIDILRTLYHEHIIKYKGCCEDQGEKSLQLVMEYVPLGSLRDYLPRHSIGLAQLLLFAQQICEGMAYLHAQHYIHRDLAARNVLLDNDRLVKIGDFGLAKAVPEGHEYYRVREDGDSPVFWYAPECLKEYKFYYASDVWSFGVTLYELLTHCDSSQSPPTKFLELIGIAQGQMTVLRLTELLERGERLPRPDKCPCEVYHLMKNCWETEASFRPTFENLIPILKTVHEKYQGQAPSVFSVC

[3] = Growth inhibition of mouse adenocarcinoma cells after 48 hrs by MTT assay; type: functional; details: Adenocarcinoma cell
[4] = test system: MIA PaCa-2; experiment: Induction of apoptosis in human MIAPaCa2 cells at 1.5 uM after 24 hrs by propidium iodide staining-based flow cytometric method relative to control; type: functional
[5] = Half life in monkey hepatocytes at 3 uM after 180 mins by LC-MS/MS analysis; type: ADME, cell-based, Macaca mulatta, Hepatocyte; details: rhesus monkey
[6] = Oral bioavailability in BALB/c mouse at 10 mg/kg by LC-MS/MS analysis; type: ADME, organism-based; details: in vivo
[7] = Half life in Sprague-Dawley rat at 30 mg/kg, po by LC-MS/MS analysis; type: ADME, organism-based; details: in vivo
[8] = Pancreas to plasma partition coefficient, Kp of the compound in Sprague-Dawley rat at 30 mg/kg, po measured at 0.5 hrs; type: ADME, organism-based; details: pancreas and plasma

Tyrosine-protein kinase ABL1 (Homo sapiens), P00519 [E255K], sequence (P00519 whole entry E255K): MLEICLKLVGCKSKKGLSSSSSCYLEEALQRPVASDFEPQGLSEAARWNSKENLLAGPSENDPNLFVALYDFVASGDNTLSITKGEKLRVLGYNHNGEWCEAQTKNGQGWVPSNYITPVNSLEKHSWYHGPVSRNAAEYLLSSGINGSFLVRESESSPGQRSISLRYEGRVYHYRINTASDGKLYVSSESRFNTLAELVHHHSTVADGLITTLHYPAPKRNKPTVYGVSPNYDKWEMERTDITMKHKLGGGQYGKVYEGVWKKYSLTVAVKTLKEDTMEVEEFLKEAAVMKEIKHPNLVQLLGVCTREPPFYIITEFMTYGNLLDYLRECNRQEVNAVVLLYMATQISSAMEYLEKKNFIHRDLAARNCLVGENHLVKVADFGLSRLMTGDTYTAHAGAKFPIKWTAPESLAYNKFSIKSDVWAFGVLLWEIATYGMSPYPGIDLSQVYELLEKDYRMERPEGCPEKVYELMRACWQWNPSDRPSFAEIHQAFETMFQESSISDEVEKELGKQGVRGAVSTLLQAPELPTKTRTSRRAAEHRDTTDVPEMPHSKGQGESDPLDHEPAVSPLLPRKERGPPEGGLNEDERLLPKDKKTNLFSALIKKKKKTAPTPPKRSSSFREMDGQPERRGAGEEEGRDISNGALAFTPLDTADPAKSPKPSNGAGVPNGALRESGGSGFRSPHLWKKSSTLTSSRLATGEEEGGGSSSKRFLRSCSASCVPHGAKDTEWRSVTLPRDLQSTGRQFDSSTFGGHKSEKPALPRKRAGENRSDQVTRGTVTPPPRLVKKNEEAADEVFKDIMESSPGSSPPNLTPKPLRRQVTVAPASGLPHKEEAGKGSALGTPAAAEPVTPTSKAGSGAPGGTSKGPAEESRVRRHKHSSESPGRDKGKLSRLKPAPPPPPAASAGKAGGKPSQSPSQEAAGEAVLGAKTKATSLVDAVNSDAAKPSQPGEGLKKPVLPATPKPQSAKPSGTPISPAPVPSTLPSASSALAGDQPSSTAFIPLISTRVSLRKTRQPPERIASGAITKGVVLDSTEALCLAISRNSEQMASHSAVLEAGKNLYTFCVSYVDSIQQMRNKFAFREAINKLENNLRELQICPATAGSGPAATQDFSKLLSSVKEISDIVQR

CN1CC[C@H](c2c(O)cc(O)c3c(=O)cc(/C=C/c4c(Cl)cccc4Cl)oc23)[C@H](O)C1
inhibition [1]: > 98% | inhibition [2]: > 98% | GI50 [3]: 1200 nM | Activity [4]: 1.9% | half-life at 3 µM [5]: 5.43 h | bioavailability [6]: 70.7% | half-life [7]: 3.23 h | Kp at 0.5 h [8]: 5.3

Reference: ChEMBL document CHEMBL4043283, “Discovery and Preclinical Development of IIIM-290, an Orally Active Potent Cyclin-Dependent Kinase Inhibitor” (J Med Chem, 2018)
